Experimental data published in ChEMBL document CHEMBL1130349, “Synthesis and structure-activity relationships of a new model of arylpiperazines. 3.1 2-[omega-(4-arylpiperazin-1-yl)alkyl]perhydropyrrolo- [1,2-c]imidazoles and -perhydroimidazo[1,5-a]pyridines: study of the influence of the terminal amide fragment on 5-HT1A affinity/selectivity” (J Med Chem, 1997).
pKi: −log10 of the molar value.

Key:
[1] = molecular target: T1, Alpha-1A adrenergic receptor (Rattus norvegicus, UniProt P43140); assay: Binding affinities against Alpha-1 adrenergic receptor (alpha1 adrenoceptor) using [3H]prazosin as radioligand in rat cerebral cortex membrane; type: cell membranes
T1 sequence (P43140 whole entry): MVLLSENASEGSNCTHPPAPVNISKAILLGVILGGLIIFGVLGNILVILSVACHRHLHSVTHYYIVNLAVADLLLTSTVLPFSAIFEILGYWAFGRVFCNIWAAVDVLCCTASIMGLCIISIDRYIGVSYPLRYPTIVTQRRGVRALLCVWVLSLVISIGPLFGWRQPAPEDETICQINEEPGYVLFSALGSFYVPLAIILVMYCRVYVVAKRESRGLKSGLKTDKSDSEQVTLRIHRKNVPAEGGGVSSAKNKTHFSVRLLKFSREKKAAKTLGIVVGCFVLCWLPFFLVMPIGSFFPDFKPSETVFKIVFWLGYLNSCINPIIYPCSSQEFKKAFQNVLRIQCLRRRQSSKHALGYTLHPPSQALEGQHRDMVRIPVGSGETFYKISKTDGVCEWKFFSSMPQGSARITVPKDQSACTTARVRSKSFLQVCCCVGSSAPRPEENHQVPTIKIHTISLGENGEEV
Outline: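 Radioligand binding run by a cited earlier method; values are means ± SEM of two to four experiments, each in triplicate.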

[2] = Selectivity ratio of serotonin and alpha receptor; design: reference not given here
[3] = molecular target: T2, 5-hydroxytryptamine receptor 1A (Rattus norvegicus, UniProt P19327); assay: Binding affinities against 5-hydroxytryptamine 1A receptor using [3H]8-OH-DPAT as radioligand in rat cerebral cortex membrane; type: cell membranes
T2 sequence (P19327 whole entry): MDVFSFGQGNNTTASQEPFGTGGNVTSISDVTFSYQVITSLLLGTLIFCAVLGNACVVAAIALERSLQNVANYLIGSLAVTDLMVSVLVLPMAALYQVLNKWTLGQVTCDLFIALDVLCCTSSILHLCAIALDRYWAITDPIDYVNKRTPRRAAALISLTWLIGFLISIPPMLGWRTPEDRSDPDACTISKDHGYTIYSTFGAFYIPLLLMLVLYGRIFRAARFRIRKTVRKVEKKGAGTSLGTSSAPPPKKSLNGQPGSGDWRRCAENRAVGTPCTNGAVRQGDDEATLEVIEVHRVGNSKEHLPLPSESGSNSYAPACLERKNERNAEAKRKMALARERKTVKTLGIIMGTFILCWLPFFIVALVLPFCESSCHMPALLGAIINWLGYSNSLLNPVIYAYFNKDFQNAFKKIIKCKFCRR
Outline: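 Rat cerebral cortex homogenised in ice-cold 50 mM Tris-HCl (pH 7.7), washed twice, preincubated 10 min at 37 °C. Membranes (~1 mg protein) incubated 15 min at 37 °C with 0.6 nM [3H]-8-OH-DPAT across several competitor concentrations. Nonspecific binding defined by 10 μM 5-HT. Two to four experiments, each in triplicate.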

For `O=C1C2CCCN2C(=O)N1CCCCN1CCN(c2cccc(Cl)c2)CC1` (stereo not given), the pKi [1] was 8.02 and the Ki ratio [2] was 0.8.
`FC(F)(F)c1cccc(N2CCN(CCCN3CC4CCCCN4C3)CC2)c1` (stereo not given) gave a pKi [3] of 7.61, a pKi [1] of 6.56 and a Ki ratio [2] of 11.4.
In the case of `O=C1C2CCCCN2C(=O)N1CCCCN1CCN(c2cccc(Cl)c2)CC1` (stereo not given), the pKi [1] was 7.92 and the Ki ratio [2] was 1.7.
Compound `Clc1cccc(N2CCN(CCCCN3CC4CCCN4C3)CC2)c1` (stereo not given) has a pKi [3] of 7.55, a pKi [1] of 7.19 and a Ki ratio [2] of 2.3.
`FC(F)(F)c1cccc(N2CCN(CCCCN3CC4CCCCN4C3)CC2)c1` (stereo not given) gave a pKi [3] of 7.82, a pKi [1] of 6.94 and a Ki ratio [2] of 7.5.
`COc1ccccc1N1CCN(CCCN2CC3CCCCN3C2)CC1` (stereo not given) gave a pKi [3] of 7.86, a pKi [1] of 6.66 and a Ki ratio [2] of 15.7.
`COc1ccccc1N1CCN(CCCCN2CC3CCCN3C2)CC1` (stereo not given) gave a pKi [3] of 7.76, a pKi [1] of 7.14 and a Ki ratio [2] of 4.1.
`COc1ccccc1N1CCN(CCCCN2C(=O)C3CCCCN3C2=O)CC1` (stereo not given) showed a pKi [1] of 8.07 and a Ki ratio [2] of 1.
In the case of `COc1ccccc1N1CCN(CCCN2CC3CCCN3C2)CC1` (stereo not given), the pKi [3] was 7.91, the pKi [1] was 6.49 and the Ki ratio [2] was 26.
Compound `O=C1C2CCCN2C(=O)N1CCCN1CCN(c2cccc(C(F)(F)F)c2)CC1` (stereo not given) has a pKi [1] of 6.96 and a Ki ratio [2] of 28.7.
`O=C1C2CCCCN2C(=O)N1CCCCN1CCN(c2cccc(C(F)(F)F)c2)CC1` (stereo not given) showed a pKi [1] of 7.14 and a Ki ratio [2] of 7.3.
In the case of `COc1ccccc1N1CCN(CCCN2C(=O)C3CCCN3C2=O)CC1` (stereo not given), the pKi [1] was 8.51 and the Ki ratio [2] was 0.7.
In the case of `COc1ccccc1N1CCN(CCCCN2CC3CCCCN3C2)CC1` (stereo not given), the pKi [3] was 8.29, the pKi [1] was 7.35 and the Ki ratio [2] was 8.8.
Compound `COc1ccccc1N1CCN(CCCCN2C(=O)C3CCCN3C2=O)CC1` (stereo not given) has a pKi [1] of 8.08 and a Ki ratio [2] of 1.5.
Work on `Clc1cccc(N2CCN(CCCCN3CC4CCCCN4C3)CC2)c1` (stereo not given) yielded a pKi [3] of 7.61, a pKi [1] of 7.19 and a Ki ratio [2] of 2.6.
With `FC(F)(F)c1cccc(N2CCN(CCCCN3CC4CCCN4C3)CC2)c1` (stereo not given) the pKi [3] was 7.91, the pKi [1] was 6.62 and the Ki ratio [2] was 19.5.
For `O=C1C2CCCCN2C(=O)N1CCCN1CCN(c2cccc(C(F)(F)F)c2)CC1` (stereo not given), the pKi [1] was 7.04 and the Ki ratio [2] was 15.9.
With `FC(F)(F)c1cccc(N2CCN(CCCN3CC4CCCN4C3)CC2)c1` (stereo not given) the pKi [3] was 7.54, the pKi [1] was 6.44 and the Ki ratio [2] was 12.5.
In the case of `COc1ccccc1N1CCN(CCCN2C(=O)C3CCCCN3C2=O)CC1` (stereo not given), the pKi [1] was 8.00 and the Ki ratio [2] was 2.4.
With `O=C1C2CCCN2C(=O)N1CCCCN1CCN(c2cccc(C(F)(F)F)c2)CC1` (stereo not given) the pKi [1] was 7.19 and the Ki ratio [2] was 27.
